Screens as filed in PubChem.
Yeast lifespan up – extends the lifespan of yeast. S. cerevisiae growth with nicotinamide, OD615; deaD strain in restrictive glucose medium. inhibition of the nicotinamide effect, % at 10 µM. 130,000 tested, 0.68% active. AID 775;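 active = inhibition above a set limit, placed 3 SD over the median of all compounds, cut at about 26% in these data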
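Measured by: optical density (absorbance) at 615 nm; System: modified budding yeast, DeaD strain; Medium: restrictive CSMM-D dextrose medium; Timing: 4 h preincubation then 48 h treatment at 30 °C.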
Phagocytosis inh – inhibitors of macrophage phagocytosis; AID 1029; inhibition, % at 5 µM; 110,000 tested, 0.07% active; J774A.1 macrophage IgG-bead phagocytosis, imaging;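 active = inhibition above the mean of the plate negative controls plus 5 SD, cut at about 13% in these data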;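 also: phagocytic index as fraction of beads internalized from green versus red external bead signal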
RAM inhibit – blocks the yeast RAM network. inhibition, % at 50 µM. S. cerevisiae dse1pr::URA3 reporter, 5-FOA growth OD615, 2 d; analog-sensitive cbk1-as2 kinase mutant strain. AID 868. 190,000 tested, 1.8% active;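 active = inhibition above a set limit, 3 SD over mean compound inhibition, cut at about 8.4% in these data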;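 also: inhibition rescues growth on 5-FOA so higher OD means more RAM inhibition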
Yeast growth inh – yeast BB579 growth reduction in restrictive medium | AID 804 | inhibition, % at 10 µM | 140,000 tested, 0.51% active | S. cerevisiae BB579 growth, OD615, 48 h;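 active = inhibition above a set limit, 3 SD over the mean compound inhibition, cut at about 44% in these data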
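System: Saccharomyces cerevisiae DeaD strain BB579, replicative lifespan model yeast | Buffer or medium: Restrictive glucose-based CSMM-D medium | Times: 4 h preincubation and 48 h exposure at 30 °C | Detection: OD615 turbidity measurement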
Each line names hits and unclear results; the compound was inactive in the other large screens. Only some compounds are listed: those with a hit (about 2.7% of all), similar ones and a draw of the others.

CCOc1ccccc1C1SCC(=O)Nc2c1c(=O)[nH]n2C(CC)CC (stereo unspecified)	none
Cc1ccc(C2CC(=O)C(C=NCCN3CCN(C(=O)Cc4ccccc4)CC3)=C(O)C2)cc1 (stereo unspecified)	none (no result: Phagocytosis inh)
CN1CSC(=S)N(C)C1	Yeast growth inh 85.5
O=C1/C(=C/c2cc([N+](=O)[O-])ccc2Cl)N2CCC1CC2	none (no result: Phagocytosis inh)
O=C(Nc1ccccc1)c1cccn(Cc2ccccc2)c1=O	RAM inhibit 9.2 (no result: Yeast lifespan up, Phagocytosis inh, Yeast growth inh)
Cc1ccc(/C=C2\C(=O)NC(=O)N(CCc3ccc(F)cc3)C2=O)o1	Yeast lifespan up 39.3
CCN(CC)CCN=Cc1c(O)n(Cc2ccccc2)c(=O)[nH]c1=O	Phagocytosis inh 103.8
CCOc1cc(C2C(C#N)=C(N)Oc3c2c(=O)oc2ccccc32)ccc1OC(=O)c1cccs1 (stereo unspecified)	RAM inhibit 8.9
O=C1C(=O)c2ccccc2-c2ccccc21	Yeast growth inh 99.8
Cc1ccccc1NP(=O)(Oc1ccccc1F)Oc1ccccc1F	none (no result: Phagocytosis inh)
N#CC1=C(N)Oc2c(c(=O)oc3ccccc23)C1c1cccnc1 (stereo unspecified)	none
Clc1ccc(COC(Cn2ccnc2)c2ccc(Cl)cc2Cl)cc1 (stereo unspecified)	Yeast growth inh 97.2 (no result: Phagocytosis inh)
COc1ccc(C2SCC(=O)Nc3c2c(=O)[nH]n3C2CCCCCC2)cc1OC (stereo unspecified)	Yeast lifespan up 29.0
COC(=O)C(O)(c1ccc(N(C)C(=O)c2cccs2)cc1)C(F)(F)F (stereo unspecified)	none (no result: Yeast lifespan up, Phagocytosis inh, Yeast growth inh)
CCCC1COC(Cn2cncn2)(c2ccc(Cl)cc2Cl)O1 (stereo unspecified)	Yeast growth inh 93.5 (no result: Phagocytosis inh)
O=C(CNC1CCCC1)Nc1ccc(N2CCCCCC2)cc1	none (no result: Yeast lifespan up, Phagocytosis inh, Yeast growth inh)
CN(C)C(=O)Oc1ccc(OC(=O)c2ccccc2)cc1	none
O=c1[nH]c(=O)n(-c2ccccc2F)c(O)c1C=NCCC1=CCCCC1	none (no result: Yeast lifespan up, Phagocytosis inh, Yeast growth inh)
CN(C)Cc1ccccc1OC(=O)N(C)C	none
CN1OC[C@@H]2COc3ccc4ccccc4c3[C@@H]21	none (no result: Yeast lifespan up, Phagocytosis inh, Yeast growth inh)
CC(C)OCCCNC(=O)c1c(N)n(Cc2cccs2)c2nc3ccccc3nc12	RAM inhibit 9.3
Fc1ccc(C2=CCN(C(c3cccs3)c3nnnn3CCc3ccccc3)CC2)cc1 (stereo unspecified)	RAM inhibit 10.2
CCC(C)n1c(O)c(C=Nc2cccc(C(F)(F)F)c2)c(=O)[nH]c1=S (stereo unspecified)	none (no result: Phagocytosis inh)
CCN(CC)CCCN=Cc1c(O)n(Cc2ccc(F)cc2)c(=O)[nH]c1=O	none
O=C(Oc1c(Cl)cc(Cl)c2ccccc12)N1CCCCC1	RAM inhibit 10.3
CCC(C)N1C(=O)/C(=C\c2cc3c4c(c2)CCCN4CCC3)C(=O)NC1=S (stereo unspecified)	Yeast lifespan up 30.3 (no result: Phagocytosis inh)
O=C1CC(c2ccccc2)CC(O)=C1C=NCCN1CCN(C(=O)Cc2ccccc2)CC1 (stereo unspecified)	Yeast lifespan up 81.7
O=C(c1ccc(N2CC3CC(C2)c2cccc(=O)n2C3)c([N+](=O)[O-])c1)N1CCCCC1 (stereo unspecified)	none
Nc1ccccc1C(=O)OCc1ccc([N+](=O)[O-])cc1	none (no result: Yeast lifespan up, Phagocytosis inh, Yeast growth inh)
O=C(c1ccccc1)C(CN1CCCC1)c1ccccc1 (stereo unspecified)	Yeast lifespan up 56.0
Cc1ccc(N2C(=O)NC(=O)/C(=C\c3ccoc3)C2=O)cc1	none (no result: Yeast lifespan up, Phagocytosis inh, Yeast growth inh)
O=P(O)(Oc1ccccc1)OC(c1ccccc1)C(F)(F)F (stereo unspecified)	none (no result: Yeast lifespan up, Phagocytosis inh, Yeast growth inh)
Cc1ccc(-n2c(O)c(C=Nc3ccc(Br)cn3)c(=O)[nH]c2=O)cc1	none (no result: Yeast lifespan up, Phagocytosis inh, Yeast growth inh)
O=P(NC(c1ccccc1)c1ccccc1)(Oc1ccccc1)Oc1ccccc1	RAM inhibit 9.3
NS(=O)(=O)c1ccc(N=Cc2c(O)n(C3CCCCC3)c(=O)n(C3CCCCC3)c2=O)cc1	Yeast lifespan up 32.9
CC(C)C12CN3CC(C(C)C)(CN(C1)C3c1cccnc1)C2=O (stereo unspecified)	none (no result: Phagocytosis inh)
O=C(Cc1ccccc1)OCCN1CCCCC1	none
COCCCn1c(-c2ccc(OC)cc2)cc(C(=O)NC2CCCCCCC2)c1C	RAM inhibit 10.7
CCCCn1c(C)c(C(=O)O)c2cc(OC)ccc21	none
O=C1NC(=S)N(C2CC2)C(=O)/C1=C/c1ccc2c(c1)CCN2CCCCl	Yeast lifespan up 27.4
Cc1ccc(NC2=NCCCS2)c(C)c1C	none
O=C1c2ccccc2C(=O)N1Cc1nc2ccccc2c(=O)n1-c1ccc(Br)cn1	Yeast lifespan up 77.1
COc1ccc(OC)c(NP(=O)(Oc2ccc(Cl)cc2)Oc2ccc(Cl)cc2)c1	RAM inhibit 11.4
Cc1ccc(/C=C2\C(=O)NC(=O)N(CCc3ccc(F)cc3)C2=O)s1	none (no result: Yeast lifespan up, Phagocytosis inh, Yeast growth inh)
CN(C(=O)Oc1ccc(C(=O)c2ccc(Cl)cc2)cc1)c1ccccc1	RAM inhibit 8.4 (no result: Phagocytosis inh)
N#Cc1ccccc1Cn1cc(C(=O)c2ccccc2F)c2ccccc21	none
CN1/C(=C\C=C\C2=[N+](C)c3ccc4ccccc4c3C2(C)C)C(C)(C)c2ccccc21	Yeast growth inh 86.9 (no result: Phagocytosis inh)
COc1ccc(C2SCC(=O)Nc3c2c(=O)[nH]n3C2CCCCCC2)cc1 (stereo unspecified)	none
Cc1cccc(CN(C)C)c1OC(=O)N(C)C	Yeast lifespan up 28.7
CN1/C(=C\C=Nc2ccccc2)C(C)(C)c2ccccc21	none
COc1ccc(NP(=O)(Oc2ccc(Cl)cc2)Oc2ccc(Cl)cc2)cc1OC	RAM inhibit 9.5
CCn1c(O)c(C=Nc2ccc(S(N)(=O)=O)cc2)c(=O)n(CC)c1=S	none
C=CCN1C(=O)/C(=C/c2ccc3c(c2)CCCN3CCC)C(=O)NC1=S	none
CCOC(=O)C(=CNc1ccc(C(O)(C(=O)OCC)C(F)(F)F)cc1C)C(=O)OCC (stereo unspecified)	RAM inhibit 8.7
COc1cccc(C2CC3C(=O)C=CC2N3Cc2ccccc2)c1 (stereo unspecified)	Yeast lifespan up 59.5
CCC(=O)c1c(O)n(C2CCCCCC2)c(=O)[nH]c1=O	Yeast growth inh 89.5
Clc1ccc(CSC(Cn2ccnc2)c2ccc(Cl)cc2Cl)cc1 (stereo unspecified)	Yeast growth inh 97.9 (no result: Phagocytosis inh)
CCn1nc(-c2ccccc2)nc2c(=O)n(C)c(=O)nc1-2	Yeast growth inh 100.0 (no result: Phagocytosis inh)
CC1(C)C[C@H]2C=C(C=O)[C@]3(C=O)C[C@]3(C)[C@H]2C1	Yeast growth inh 99.8 (no result: Phagocytosis inh)
Cc1ccc(C)c(C2(O)CC(C)N(C)CC2C)c1 (stereo unspecified)	none (no result: RAM inhibit)
O=C1/C(=C/c2cccc([N+](=O)[O-])c2)N2CCC1CC2	Yeast lifespan up 36.0 (no result: Phagocytosis inh)
COC(=O)C(O)(c1c(C)[nH]c2ccccc12)C(F)(F)F (stereo unspecified)	none (no result: Phagocytosis inh)
O=C(CCc1nc(-c2ccccc2F)no1)N1CCC2(CC1)OCCO2	none
Cc1ccc(N2C(=O)NC(=O)/C(=C/c3ccc(-c4ccc(C(=O)O)c(Cl)c4)o3)C2=O)cc1	RAM inhibit 10.8 (no result: Yeast lifespan up, Phagocytosis inh, Yeast growth inh)
c1ccc2c(NC3=NCCS3)cccc2c1	none
O=C1C(=O)c2cccc3cccc1c23	none
CCCCn1c(=O)c(C(=O)NCc2ccncc2)c(O)c2ccccc21	Yeast growth inh 46.1
Cc1ccc(N2C(=O)NC(=O)/C(=C\C=C\c3ccco3)C2=O)cc1C	Yeast lifespan up 29.0
